Data published in ChEMBL document CHEMBL5329210, “Novel piperazine-1,2,3-triazole leads for the potential treatment of pancreatic cancer” (RSC Med Chem, 2023).

Tests used:
A2780 [1] = experiment: Inhibition of cell growth of human A2780 cells measured after 72 hrs by MTT assay; assay type: functional
How it was run: (§1)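 MTT read-out. Cancer lines were grown in DMEM with 10% FBS, glutamine and antibiotics. MCF10A was grown in DMEM:F12 with 5% horse serum, EGF, hydrocortisone, cholera toxin and insulin. Cells were plated in duplicate at 2500–4000/well, and drug was added 24 h later. After 72 h, absorbance was read at 540 nm. Single-point lines used 25 μM. GI50 is 50% growth inhibition versus untreated control. n = 3.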

MCF7 [2] = experiment: Inhibition of cell growth of human MCF7 cells measured after 72 hrs by MTT assay; assay type: functional; how it was run: as §1
A-431 = experiment: Inhibition of cell growth of human A-431 cells measured after 72 hrs by MTT assay; assay type: functional; how it was run: as §1
NCI-H460 = experiment: Inhibition of cell growth of human NCI-H460 cells measured after 72 hrs by MTT assay; assay type: functional; how it was run: as §1
[3] = Inhibition of cell growth of human MCF-10A cells measured after 72 hrs by MTT assay; assay type: toxicity, cell-based; how it was run: as §1
MIA PaCa-2 [4] = experiment: Inhibition of cell growth of human MIA PaCa-2 cells at 25 uM measured after 72 hrs by CCK8 assay relative to control; assay type: functional
How it was run: (§2)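 Single 25 μM exposure, read by CCK-8, n = 3, relative to control. Seeding was 3×10^3/well for MiaPaCa2, 7×10^3/well for BxPC3 (in RPMI-1640/10% FBS) and 1×10^4/well for HPDE (in KSFM with rEGF/BPE). After 24 h attachment, cells were exposed for 72 h. CCK-8 was then incubated for 1 h, and A450 minus A650 was compared with 0.5% DMSO.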

MIA PaCa-2 [5] = experiment: Inhibition of cell growth of human MIA PaCa-2 cells measured after 72 hrs by MTT assay; assay type: functional; how it was run: as §1
U-87 MG = experiment: Inhibition of cell growth of human U87 cells measured after 72 hrs by MTT assay; assay type: functional, U-87MG ATCC; how it was run: as §1
BXPC-3 [6] = experiment: Inhibition of cell growth of human BXPC-3 cells at 25 uM measured after 72 hrs by CCK8 assay relative to control; assay type: functional; how it was run: as §2
BE(2)-C [7] = experiment: Inhibition of cell growth of human BE2C cells measured after 72 hrs by MTT assay; assay type: functional; how it was run: as §1
[8] = Inhibition of cell growth of human SJG2 cells measured after 72 hrs by MTT assay; assay type: functional; settings: SJ-G2; how it was run: as §1
HT-29 [9] = experiment: Inhibition of cell growth of human HT-29 cells measured after 72 hrs by MTT assay; assay type: functional; how it was run: as §1
[10] = Inhibition of cell growth of human HPDE cells at 25 uM measured after 72 hrs by CCK8 assay relative to control; assay type: toxicity, cell-based; how it was run: as §2
DU-145 = experiment: Inhibition of cell growth of human DU-145 cells measured after 72 hrs by MTT assay; assay type: functional; how it was run: as §1
PANC-1 [11] = experiment: Inhibition of cell growth of human PANC-1 cells measured after 72 hrs by CCK8 assay; assay type: functional
BXPC-3 [12] = experiment: Inhibition of cell growth of human BXPC-3 cells measured after 72 hrs by CCK8 assay; assay type: functional
How it was run: (§3)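 CCK-8 viability in human pancreatic cancer lines. Compounds were added over 100–0.05 μM 24 h after seeding, alongside a 0.5% DMSO vehicle. After 72 h, CCK-8 was incubated for 1 h at 37 °C. A450 minus A650 was expressed as % of vehicle. IC50 was taken from the dose-response curve. Seeding was 3×10^3/well for MiaPaCa2 and 7×10^3/well for BxPC3 and CFPAC-1. n = 3.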

ASPC1 [13] = experiment: Inhibition of cell growth of human ASPC1 cells measured after 72 hrs by CCK8 assay; assay type: functional
Capan-2 [14] = experiment: Inhibition of cell growth of human Capan-2 cells measured after 72 hrs by CCK8 assay; assay type: functional
HPAC [15] = experiment: Inhibition of cell growth of human HPAC cells measured after 72 hrs by CCK8 assay; assay type: functional
[16] = Inhibition of cell growth of human pancreatic cancer cells measured after 72 hrs by CCK8 assay; assay type: functional; how it was run: as §3
Capan-2 [17] = experiment: Inhibition of cell growth of human Capan-2 cells measured after 72 hrs by MTT assay; assay type: functional; how it was run: as §1
BE(2)-C [18] = experiment: Inhibition of cell growth of human BE2C cells at 25 uM measured after 72 hrs by MTT assay relative to control; assay type: functional; how it was run: as §1
HPAC [19] = experiment: Inhibition of cell growth of human HPAC cells at 25 uM measured after 72 hrs by MTT assay relative to control; assay type: functional; how it was run: as §1
ASPC1 [20] = experiment: Inhibition of cell growth of human ASPC1 cells measured after 72 hrs by MTT assay; assay type: functional; how it was run: as §1
BXPC-3 [21] = experiment: Inhibition of cell growth of human BXPC-3 cells at 25 uM measured after 72 hrs by MTT assay relative to control; assay type: functional; how it was run: as §1
MCF7 [22] = experiment: Inhibition of cell growth of human MCF7 cells at 25 uM measured after 72 hrs by MTT assay relative to control; assay type: functional; how it was run: as §1
HT-29 [23] = experiment: Inhibition of cell growth of human HT-29 cells at 25 uM measured after 72 hrs by MTT assay relative to control; assay type: functional; how it was run: as §1
PANC-1 [24] = experiment: Inhibition of cell growth of human PANC-1 cells measured after 72 hrs by MTT assay; assay type: functional; how it was run: as §1
BXPC-3 [25] = experiment: Inhibition of cell growth of human BXPC-3 cells measured after 72 hrs by MTT assay; assay type: functional; how it was run: as §1
PANC-1 [26] = experiment: Inhibition of cell growth of human PANC-1 cells at 25 uM measured after 72 hrs by MTT assay relative to control; assay type: functional; how it was run: as §1
MIA PaCa-2 [27] = experiment: Inhibition of cell growth of human MIA PaCa-2 cells at 25 uM measured after 72 hrs by MTT assay relative to control; assay type: functional; how it was run: as §1
[28] = Inhibition of cell growth of human MCF-10A cells at 25 uM measured after 72 hrs by MTT assay relative to control; assay type: toxicity, cell-based; how it was run: as §1
ASPC1 [29] = experiment: Inhibition of cell growth of human ASPC1 cells at 25 uM measured after 72 hrs by MTT assay relative to control; assay type: functional; how it was run: as §1
A2780 [30] = experiment: Inhibition of cell growth of human A2780 cells at 25 uM measured after 72 hrs by MTT assay relative to control; assay type: functional; how it was run: as §1
HPAC [31] = experiment: Inhibition of cell growth of human HPAC cells measured after 72 hrs by MTT assay; assay type: functional; how it was run: as §1
Capan-2 [32] = experiment: Inhibition of cell growth of human Capan-2 cells at 25 uM measured after 72 hrs by MTT assay relative to control; assay type: functional; how it was run: as §1
MIA PaCa-2 [33] = experiment: Inhibition of cell growth of human MIA PaCa-2 cells measured after 72 hrs by CCK8 assay; assay type: functional; how it was run: as §3

Row | Structure (SMILES) | GI50 (A2780 [1]) | GI50 (MCF7 [2]) | GI50 (A-431) | GI50 (NCI-H460) | GI50 at 72 h [3] | inhibition at 25 µM (MIA PaCa-2 [4]) | GI50 (MIA PaCa-2 [5]) | GI50 (U-87 MG) | inhibition at 25 µM (BXPC-3 [6]) | GI50 (BE(2)-C [7]) | GI50 [8] | GI50 (HT-29 [9]) | inhibition at 72 h, 25 µM [10] | GI50 (DU-145) | also measured
1 | COc1cccc(-c2cn(CCCN3CCN(S(=O)(=O)c4ccccc4)CC3)nn2)c1 | 40 µM | 35 µM | > 50 µM | > 50 µM | > 50 µM | < 10% | > 50 µM | > 50 µM | < 10% | > 50 µM | 42 µM | 28 µM | 15.8% | > 50 µM | 
2 | O=S(=O)(c1ccc(C(F)(F)F)cc1)N1CCN(CCCn2cc(-c3ccc(C(F)(F)F)cc3)nn2)CC1 |  |  |  |  |  |  |  |  |  |  |  |  |  |  | GI50 (PANC-1 [11]): 16 µM; GI50 (BXPC-3 [12]): 14 µM; GI50 (ASPC1 [13]): 18 µM; GI50 (Capan-2 [14]): 16 µM; GI50 (HPAC [15]): 15 µM
3 | O=S(=O)(NCCCNCc1ccc(Cl)cc1)c1cc(C(F)(F)F)cc(C(F)(F)F)c1 |  |  |  |  |  |  |  |  |  |  |  |  |  |  | GI50 [16]: 1.6 µM
4 | COc1cccc(-c2cn(CCCN3CCN(S(=O)(=O)c4ccc([N+](=O)[O-])cc4)CC3)nn2)c1 | 27 µM | > 50 µM | > 50 µM | > 50 µM | > 50 µM | < 10% | > 50 µM | > 50 µM | 21.1% | > 50 µM | > 50 µM | 41 µM | 46.5% | > 50 µM | 
5 | CC(C)(C)c1ccc(-c2cn(CCCNCCNS(=O)(=O)c3cc(C(F)(F)F)cc(C(F)(F)F)c3)nn2)cc1 |  |  |  |  |  |  |  |  |  |  |  |  |  |  | GI50 [16]: 1.1 µM
6 | O=S(=O)(c1ccccc1C(F)(F)F)N1CCN(CCCn2cc(-c3ccc(Br)cc3)nn2)CC1 | 14 µM | 9.2 µM |  |  | 12 µM |  | > 50 µM |  |  | 38 µM |  | 10 µM |  |  | GI50 (Capan-2 [17]): 23 µM; inhibition at 25 µM (BE(2)-C [18]): 58%; inhibition at 25 µM (HPAC [19]): 42%; GI50 (ASPC1 [20]): > 50 µM; inhibition at 25 µM (BXPC-3 [21]): < 10%; inhibition at 25 µM (MCF7 [22]): 87%; inhibition at 25 µM (HT-29 [23]): 92%; GI50 (PANC-1 [24]): > 50 µM; GI50 (BXPC-3 [25]): > 50 µM; inhibition at 25 µM (PANC-1 [26]): 53%; inhibition at 25 µM (MIA PaCa-2 [27]): 70%; inhibition at 72 h, 25 µM [28]: 72%; inhibition at 25 µM (ASPC1 [29]): 51%; inhibition at 25 µM (A2780 [30]): 68%; GI50 (HPAC [31]): > 50 µM; inhibition at 25 µM (Capan-2 [32]): 65%
7 | COc1cccc(-c2cn(CCCN3CCN(S(=O)(=O)c4ccc(C(F)(F)F)cc4)CC3)nn2)c1 | 21 µM | 28 µM | > 50 µM | > 50 µM | 39 µM | < 10% | > 50 µM | > 50 µM | < 10% | > 50 µM | > 50 µM | 23 µM | 29% | > 50 µM | 
8 | COc1cccc(-c2cn(CCCN3CCN(S(=O)(=O)c4ccc(NC(C)=O)cc4)CC3)nn2)c1 |  |  |  |  |  |  |  |  |  |  |  |  |  |  | GI50 (MIA PaCa-2 [33]): ~50 µM
